In ChEMBL document CHEMBL4257443, “The discovery of a potent Nav1.3 inhibitor with good oral pharmacokinetics” (Medchemcomm, 2017):
Active and inactive are the calls of the source. The rule behind the calls is not given here.

Key:
[1] = target: Sodium channel protein type 3 subunit alpha (Homo sapiens, UniProt Q9NY46); assay: Inhibition of human NaV1.3 expressed in HEK cells by electrophysiological method; format: cell-based
[2] = Lipophilicity, log D of the compound; format: physicochemical; settings: octanol/water
[3] = Dissociation constant, pKa of compound; format: physicochemical
[4] = Clearance in cynomolgus monkey liver microsomes; format: ADME, Macaca fascicularis, microsome; settings: read-out: CLH
[5] = Fraction unbound in rat plasma; format: ADME, cell-free
[6] = Clearance in rat liver microsomes; format: ADME, microsome; settings: read-out: CLH
[7] = target: Sodium channel protein type 1 subunit alpha (Homo sapiens, UniProt P35498); assay: Inhibition of human NaV1.1
[8] = Volume of distribution in rat; format: ADME, organism-based; settings: in vivo
[9] = Elimination half life in rat; format: ADME, organism-based; settings: in vivo, read-out: beta t1/2 (converted)
[10] = target: Voltage-gated inwardly rectifying potassium channel KCNH2 (Homo sapiens, UniProt Q12809); assay: Inhibition of human ERG
[11] = Oral bioavailability in rat; format: ADME, organism-based; settings: in vivo
MDR1 = assay: Efflux ratio of permeability across basolateral to apical over apical to basolateral side in RRCK cells expressing MDR1; format: ADME, cell-based, Canis lupus familiaris, MDCKII-LE; settings: dog, MDCK-MDR1
[12] = Aqueous solubility of compound; format: physicochemical; settings: buffer
[13] = target: Sodium channel protein type 10 subunit alpha (Homo sapiens, UniProt Q9Y5Y9); assay: Inhibition of human NaV1.8
[14] = Clearance in rat; format: ADME, organism-based; settings: in vivo
CYP3A4 = CYP3A4 (Homo sapiens, UniProt P08684); assay: Inhibition of CYP3A4 (unknown origin) at 3 uM by high throughput assay relative to control; format: ADME
[15] = Clearance in human liver microsomes; format: ADME, microsome; settings: read-out: CLH
[16] = target: Sodium channel protein type 9 subunit alpha (Homo sapiens, UniProt Q15858); assay: Inhibition of human NaV1.7
[17] = Clearance in dog liver microsomes; format: ADME, Canis lupus familiaris, microsome; settings: read-out: CLH
CYP2C9 = CYP2C9 (Homo sapiens, UniProt P11712); assay: Inhibition of CYP2C9 (unknown origin) at 3 uM by high throughput assay relative to control; format: ADME
[18] = target: Sodium channel protein type 2 subunit alpha (Homo sapiens, UniProt Q99250); assay: Inhibition of human NaV1.2
[19] = target: Sodium channel protein type 8 subunit alpha (Homo sapiens, UniProt Q9UQD0); assay: Inhibition of human NaV1.6
[20] = target: Sodium channel protein type 5 subunit alpha (Homo sapiens, UniProt Q14524); assay: Inhibition of human NaV1.5
Rattus norvegicus [21] = assay: Antipain activity in tibial nerve transection surgery model of rat assessed as reduction of innocuous brush evoked activity at 9 to 18 mg/kg administered as iv bolus dose measured every 15 mins for 30 mins; format: functional, organism-based
In short: (§1)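 Rats given tibial nerve transection 2 to 3 weeks before recording. Anaesthesia with isoflurane (5% in O2) in a stereotaxic frame, body temperature held at 37 °C, and laminectomy to expose spinal segments L4-5. After stable baseline responses, compound given as IV bolus; evoked activity assessed every 15 min for up to 30 min per dose. Randomised, blinded dosing. Dry blood spots taken for plasma exposure.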

Rattus norvegicus [22] = assay: Antipain activity in tibial nerve transection surgery model of rat assessed as reduction of mechanical punctate stimuli evoked activity at 9 to 18 mg/kg administered as iv bolus dose measured every 15 mins for 30 mins; format: functional, organism-based; in short: as §1
Rattus norvegicus [23] = assay: Antipain activity in tibial nerve transection surgery model of rat assessed as reduction of heat evoked activity at 9 to 18 mg/kg administered as iv bolus dose measured every 15 mins for 30 mins; format: functional, organism-based; in short: as §1
Rattus norvegicus [24] = assay: Antipain activity in tibial nerve transection surgery model of rat assessed as reduction of noxious pinch evoked activity at 9 to 18 mg/kg administered as iv bolus dose measured every 15 mins for 30 mins; format: functional, organism-based; in short: as §1

Sequence of Sodium channel protein type 3 subunit alpha (Q9NY46 whole entry): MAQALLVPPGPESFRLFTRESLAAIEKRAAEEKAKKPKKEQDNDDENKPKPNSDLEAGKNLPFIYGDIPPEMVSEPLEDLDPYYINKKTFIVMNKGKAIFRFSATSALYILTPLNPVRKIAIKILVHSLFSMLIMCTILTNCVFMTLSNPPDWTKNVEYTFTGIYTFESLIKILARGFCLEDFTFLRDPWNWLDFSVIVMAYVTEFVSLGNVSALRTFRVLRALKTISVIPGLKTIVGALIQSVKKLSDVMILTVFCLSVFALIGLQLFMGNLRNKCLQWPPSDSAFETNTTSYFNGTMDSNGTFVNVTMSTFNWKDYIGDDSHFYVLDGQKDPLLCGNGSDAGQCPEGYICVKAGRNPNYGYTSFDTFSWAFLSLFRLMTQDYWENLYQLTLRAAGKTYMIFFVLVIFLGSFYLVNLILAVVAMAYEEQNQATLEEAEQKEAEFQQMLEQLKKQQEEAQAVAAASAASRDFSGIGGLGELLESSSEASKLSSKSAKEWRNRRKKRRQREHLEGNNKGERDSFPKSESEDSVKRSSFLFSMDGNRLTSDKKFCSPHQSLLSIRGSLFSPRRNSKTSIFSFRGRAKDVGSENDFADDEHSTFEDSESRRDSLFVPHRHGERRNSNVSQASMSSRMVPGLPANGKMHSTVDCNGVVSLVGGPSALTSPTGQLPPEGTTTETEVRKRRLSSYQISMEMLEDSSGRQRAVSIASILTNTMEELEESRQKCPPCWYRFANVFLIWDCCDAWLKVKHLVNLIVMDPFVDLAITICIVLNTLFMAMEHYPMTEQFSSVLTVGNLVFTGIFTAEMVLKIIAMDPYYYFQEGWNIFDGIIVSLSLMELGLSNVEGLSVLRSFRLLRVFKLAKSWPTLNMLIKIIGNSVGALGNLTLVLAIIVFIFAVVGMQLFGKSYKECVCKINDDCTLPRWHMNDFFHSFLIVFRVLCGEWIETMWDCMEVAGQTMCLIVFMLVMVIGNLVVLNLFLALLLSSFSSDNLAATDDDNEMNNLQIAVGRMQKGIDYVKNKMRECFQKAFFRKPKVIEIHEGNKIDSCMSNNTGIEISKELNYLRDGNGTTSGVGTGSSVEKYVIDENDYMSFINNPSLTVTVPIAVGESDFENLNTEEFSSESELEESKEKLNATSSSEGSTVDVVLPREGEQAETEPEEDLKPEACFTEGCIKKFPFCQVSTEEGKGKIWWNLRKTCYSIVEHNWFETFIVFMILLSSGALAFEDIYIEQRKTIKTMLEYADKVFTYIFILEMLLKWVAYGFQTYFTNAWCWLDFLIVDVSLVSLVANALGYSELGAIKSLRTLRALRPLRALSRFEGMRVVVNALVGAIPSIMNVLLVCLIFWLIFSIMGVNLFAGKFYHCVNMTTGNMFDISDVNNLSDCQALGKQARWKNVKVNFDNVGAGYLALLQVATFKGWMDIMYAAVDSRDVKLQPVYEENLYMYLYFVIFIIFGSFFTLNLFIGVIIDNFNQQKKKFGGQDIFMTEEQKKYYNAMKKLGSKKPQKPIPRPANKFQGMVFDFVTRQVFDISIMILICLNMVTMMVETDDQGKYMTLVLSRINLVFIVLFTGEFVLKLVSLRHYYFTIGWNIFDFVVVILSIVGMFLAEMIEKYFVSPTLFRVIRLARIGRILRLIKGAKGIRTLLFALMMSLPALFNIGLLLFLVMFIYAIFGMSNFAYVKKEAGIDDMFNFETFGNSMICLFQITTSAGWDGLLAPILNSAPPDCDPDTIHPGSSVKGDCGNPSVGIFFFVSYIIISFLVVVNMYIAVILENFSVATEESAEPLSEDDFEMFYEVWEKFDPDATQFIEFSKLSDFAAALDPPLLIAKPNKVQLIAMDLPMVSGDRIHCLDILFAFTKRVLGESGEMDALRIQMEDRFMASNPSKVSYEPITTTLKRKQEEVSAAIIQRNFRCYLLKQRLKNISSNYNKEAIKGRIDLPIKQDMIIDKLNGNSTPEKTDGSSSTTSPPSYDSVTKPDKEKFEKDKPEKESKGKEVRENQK
Sequence of Voltage-gated inwardly rectifying potassium channel KCNH2 (Q12809 whole entry): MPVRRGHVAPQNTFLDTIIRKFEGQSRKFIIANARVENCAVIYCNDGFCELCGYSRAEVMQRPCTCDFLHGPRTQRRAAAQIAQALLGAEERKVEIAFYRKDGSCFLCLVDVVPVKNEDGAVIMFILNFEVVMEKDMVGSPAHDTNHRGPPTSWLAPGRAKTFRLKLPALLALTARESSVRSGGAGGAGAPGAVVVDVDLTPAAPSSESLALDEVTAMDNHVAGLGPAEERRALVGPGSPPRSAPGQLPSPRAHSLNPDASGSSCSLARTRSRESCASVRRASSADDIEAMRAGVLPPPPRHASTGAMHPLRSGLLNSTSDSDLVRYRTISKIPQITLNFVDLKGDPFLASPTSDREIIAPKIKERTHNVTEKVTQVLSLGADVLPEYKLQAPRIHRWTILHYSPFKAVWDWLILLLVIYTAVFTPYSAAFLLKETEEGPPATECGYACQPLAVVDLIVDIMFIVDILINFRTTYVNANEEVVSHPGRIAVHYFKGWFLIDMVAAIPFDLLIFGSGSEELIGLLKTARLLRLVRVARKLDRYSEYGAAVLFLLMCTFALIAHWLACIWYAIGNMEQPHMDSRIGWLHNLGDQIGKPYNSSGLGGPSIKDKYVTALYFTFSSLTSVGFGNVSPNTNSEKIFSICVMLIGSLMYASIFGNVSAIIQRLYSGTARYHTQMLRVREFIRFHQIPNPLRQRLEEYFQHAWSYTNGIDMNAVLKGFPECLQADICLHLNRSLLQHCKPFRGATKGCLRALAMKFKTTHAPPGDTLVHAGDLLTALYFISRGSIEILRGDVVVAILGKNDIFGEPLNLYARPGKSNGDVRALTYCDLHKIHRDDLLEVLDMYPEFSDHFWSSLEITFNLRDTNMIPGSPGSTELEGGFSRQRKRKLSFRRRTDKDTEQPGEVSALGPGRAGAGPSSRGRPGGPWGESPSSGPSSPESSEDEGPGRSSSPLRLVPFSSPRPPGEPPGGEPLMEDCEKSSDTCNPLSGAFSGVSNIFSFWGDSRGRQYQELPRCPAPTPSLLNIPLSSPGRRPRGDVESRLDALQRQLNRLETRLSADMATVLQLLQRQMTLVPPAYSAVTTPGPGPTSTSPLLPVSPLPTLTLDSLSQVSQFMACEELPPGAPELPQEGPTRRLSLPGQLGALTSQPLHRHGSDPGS
Sequence of Sodium channel protein type 2 subunit alpha (Q99250 whole entry): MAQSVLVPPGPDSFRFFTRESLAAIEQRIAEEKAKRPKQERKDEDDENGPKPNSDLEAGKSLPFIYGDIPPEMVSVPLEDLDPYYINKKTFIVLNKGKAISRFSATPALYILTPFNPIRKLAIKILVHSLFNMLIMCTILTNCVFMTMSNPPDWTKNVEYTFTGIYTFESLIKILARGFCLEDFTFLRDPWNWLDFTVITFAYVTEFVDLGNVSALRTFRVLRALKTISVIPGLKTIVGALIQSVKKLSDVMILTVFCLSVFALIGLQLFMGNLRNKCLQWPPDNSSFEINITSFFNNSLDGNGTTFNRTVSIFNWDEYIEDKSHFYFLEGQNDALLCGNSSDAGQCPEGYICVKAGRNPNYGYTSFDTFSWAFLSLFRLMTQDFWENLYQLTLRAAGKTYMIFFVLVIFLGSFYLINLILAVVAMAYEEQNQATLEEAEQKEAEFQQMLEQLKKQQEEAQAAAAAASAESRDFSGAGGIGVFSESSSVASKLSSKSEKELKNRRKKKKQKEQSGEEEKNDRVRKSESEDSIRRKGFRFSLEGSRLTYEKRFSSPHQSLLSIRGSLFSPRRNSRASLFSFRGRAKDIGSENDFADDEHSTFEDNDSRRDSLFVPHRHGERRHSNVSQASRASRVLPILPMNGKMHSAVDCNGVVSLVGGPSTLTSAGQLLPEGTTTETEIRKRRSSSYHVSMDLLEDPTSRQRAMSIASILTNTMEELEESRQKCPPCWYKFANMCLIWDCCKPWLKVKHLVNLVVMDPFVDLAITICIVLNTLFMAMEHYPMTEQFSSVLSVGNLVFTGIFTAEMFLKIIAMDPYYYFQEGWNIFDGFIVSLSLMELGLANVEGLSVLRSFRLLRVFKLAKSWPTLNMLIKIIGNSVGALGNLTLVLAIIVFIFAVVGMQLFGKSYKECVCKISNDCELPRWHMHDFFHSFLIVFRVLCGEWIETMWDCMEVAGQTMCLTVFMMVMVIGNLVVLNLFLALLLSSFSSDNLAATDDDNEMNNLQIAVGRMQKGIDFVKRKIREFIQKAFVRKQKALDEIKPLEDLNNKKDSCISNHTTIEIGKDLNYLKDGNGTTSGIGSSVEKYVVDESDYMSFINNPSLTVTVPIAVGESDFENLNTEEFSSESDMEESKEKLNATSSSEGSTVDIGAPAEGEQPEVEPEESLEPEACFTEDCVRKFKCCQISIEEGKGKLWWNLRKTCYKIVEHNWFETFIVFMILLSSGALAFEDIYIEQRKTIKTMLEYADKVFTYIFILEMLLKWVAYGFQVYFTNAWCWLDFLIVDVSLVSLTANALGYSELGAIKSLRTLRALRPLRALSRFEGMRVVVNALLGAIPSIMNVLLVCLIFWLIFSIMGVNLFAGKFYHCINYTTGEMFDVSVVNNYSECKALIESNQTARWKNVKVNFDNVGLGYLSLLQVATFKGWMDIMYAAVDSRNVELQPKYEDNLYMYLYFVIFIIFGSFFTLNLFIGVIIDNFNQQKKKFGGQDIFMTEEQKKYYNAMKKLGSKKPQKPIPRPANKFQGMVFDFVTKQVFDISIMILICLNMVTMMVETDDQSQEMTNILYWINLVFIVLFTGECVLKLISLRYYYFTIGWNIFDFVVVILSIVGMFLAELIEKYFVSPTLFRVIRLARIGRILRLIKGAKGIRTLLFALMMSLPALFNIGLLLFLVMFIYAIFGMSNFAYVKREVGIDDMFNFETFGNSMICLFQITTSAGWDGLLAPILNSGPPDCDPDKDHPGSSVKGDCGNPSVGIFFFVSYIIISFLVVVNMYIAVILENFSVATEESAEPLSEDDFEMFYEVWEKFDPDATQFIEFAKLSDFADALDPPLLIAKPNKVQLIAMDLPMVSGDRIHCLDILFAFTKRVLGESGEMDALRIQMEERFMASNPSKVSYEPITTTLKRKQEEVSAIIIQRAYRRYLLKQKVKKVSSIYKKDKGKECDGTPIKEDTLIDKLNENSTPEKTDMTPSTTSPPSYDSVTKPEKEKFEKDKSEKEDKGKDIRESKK

Compound: O=S(=O)(NCc1ccc(C(F)(F)F)cc1)c1ccc(S(=O)(=O)Nc2nccs2)cc1
- IC50 [1]: 160 nM

Compound: O=S(=O)(Nc1ncns1)c1ccc(Oc2ccc(OC(F)(F)F)c(Cl)c2)cc1
- logD [2]: 2.5
- IC50 [1]: 296 nM

Compound: O=C(c1ccc(OC(F)(F)F)c(Cl)c1)N1CC(OCc2ccc(S(=O)(=O)Nc3ncns3)cc2)C1
- logD [2]: 1.3
- IC50 [1]: 237 nM

Compound: O=C(NCc1ccc(OC(F)(F)F)c(Cl)c1)c1ccc(S(=O)(=O)Nc2cncnc2)c(F)c1
- logD [2]: 2
- pKa [3]: 4.6
- IC50 [1]: > 3000 nM

Compound: O=S(=O)(Nc1nccs1)c1ccc(-c2nnc(Cc3ccc(C(F)(F)F)cc3)[nH]2)cc1
- IC50 [1]: 124 nM

Compound: O=C(NCc1ccc(C(F)(F)F)cc1)c1ccc(S(=O)(=O)Nc2nccs2)cc1
- logD [2]: 2.5
- IC50 [1]: 147 nM

Compound: O=S(=O)(Nc1ncns1)c1ccc(OCc2ccc(OC(F)(F)F)c(Cl)c2)cc1
- microsomal CLint [4]: < 32 µL/min/mg
- fraction unbound [5]: 0.00024
- microsomal CLint [6]: < 14 µL/min/mg
- IC50 [7]: 455 nM
- Vd [8]: 1 L/kg
- half-life [9]: 7 h
- IC50 [10]: > 10000 nM
- bioavailability [11]: 73%
- efflux ratio (MDR1): 1
- logD [2]: 2.65
- solubility [12]: 99 µM
- IC50 [13]: 15100 nM
- clearance [14]: 2 mL/min/kg
- inhibition at 3 µM (CYP3A4): 75%
- pKa [3]: 4.1
- microsomal CLint [15]: 15 µL/min/mg
- IC50 [1]: 22 nM
- IC50 [16]: 5100 nM
- microsomal CLint [17]: < 18 µL/min/mg
- inhibition at 3 µM (CYP2C9): 85%
- IC50 [18]: 2760 nM

Compound: O=C(NCc1ccc(OC(F)(F)F)c(Cl)c1)c1ccc(S(=O)(=O)Nc2ncns2)c(F)c1
- IC50 [7]: 12 nM
- IC50 [19]: 2100 nM
- Vd [8]: 0.1 L/kg
- IC50 [10]: > 100000 nM
- IC50 [20]: 4870 nM
- bioavailability [11]: 4%
- efflux ratio (MDR1): 1
- logD [2]: 2.1
- solubility [12]: 369 µg/mL
- IC50 [13]: 11300 nM
- clearance [14]: 4.4 mL/min/kg
- inhibition at 3 µM (CYP3A4): 88%
- pKa [3]: 3.3
- microsomal CLint [15]: < 8 µL/min/mg
- IC50 [1]: 13 nM
- IC50 [16]: 1800 nM
- inhibition at 3 µM (CYP2C9): 88%
- IC50 [18]: 920 nM

Compound: O=S(=O)(Nc1nccs1)c1ccc(S(=O)(=O)N2CC[C@H](Oc3c(Cl)cccc3Cl)C2)cc1F
- logD [2]: 2.6
- IC50 [1]: 945 nM

Compound: CC(C)C[C@H](CN)CC(=O)O
- Activity (Rattus norvegicus [21]): Active
- Activity (Rattus norvegicus [22]): Active
- Activity (Rattus norvegicus [23]): Active
- Activity (Rattus norvegicus [24]): Active

Compound: O=S(=O)(Nc1nccs1)c1ccc(S(=O)(=O)N2CCC[C@@H]2CNc2ncnc3[nH]ccc23)cc1F
- IC50 [1]: > 3000 nM

Compound: O=C(c1ccc(S(=O)(=O)Nc2ncns2)c(F)c1)N1CCC(c2noc(-c3ccccc3C(F)(F)F)n2)CC1
- IC50 [1]: 1950 nM

Compound: O=C(NCc1ccc(OC(F)(F)F)c(Cl)c1)c1ccc(S(=O)(=O)Nc2ncccn2)c(F)c1
- logD [2]: 1.8
- IC50 [1]: 374 nM

Compound: O=S(=O)(Nc1nccs1)c1ccc(S(=O)(=O)N2CC(Oc3ccccc3)C2)cc1F
- logD [2]: 1.4
- IC50 [1]: 959 nM

Compound: O=C(NCc1ccc(OC(F)(F)F)c(Cl)c1)c1ccc(S(=O)(=O)Nc2cccnn2)c(F)c1
- logD [2]: 2.4
- IC50 [1]: 1790 nM

Compound: O=C(NCc1ccc(OC(F)(F)F)cc1)c1ccc(S(=O)(=O)Nc2nccs2)cc1
- logD [2]: 2.6
- IC50 [1]: 197 nM
